# Experiment: Toxicity liver stage against HepG2, at 10uM
# Assay type: cell-based
# Set-up: test concentration 10 uM, cell line HepG2-A16-CD81EGFP
# Conditions: human, HepG2-A16-CD81EGFP cells; read-out: INHIBITION
# In short: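 Uninfected HepG2-A16-CD81EGFP cells, 3 × 10^3 per well, 1536-well, plated on prespotted compound at 10 μM final, parasite-free screening media added to match infected plates; puromycin 10 μM positive, DMSO 0.5% negative; run in parallel with 48 h PbLuc assay at 37 °C, 5% CO2; viability by CellTiter-Glo luminescence, normalized to controls.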
row,SMILES,cytotoxicity at 10 µM [%]
1,COc1ccc(-c2ccnc(N)c2)c(C)c1,6.63
2,C=C(C)COc1ccccc1CNC(CC)c1ccnn1C (stereo unspecified),-4.7
3,COc1ccc(C(=O)N2C[C@@H](CN3CCOCC3)[C@@H](CO)C2)c(C)c1,-13.8
4,CNC(=O)c1[nH]nc2ccc(I)cc12,-61.9
5,Cc1cnn(C2CN(CC(O)c3ccc(F)cc3)C2)c1 (stereo unspecified),11.9
6,CN1CCN(CCc2ncnn2-c2ccc3c(c2)OCO3)CC1,-0.00326
7,Cn1cc(CN2CCC3(C2)CN(Cc2ccsc2)C3)cn1,-11.2
8,O=c1cc(N2CCCCC2)cnn1CCCn1cccn1,-48.9
9,Cc1ncsc1C(=O)N1CCCC(CO)(CC2CC2)C1 (stereo unspecified),-1.5
10,CNc1ncc(CN(C)Cc2cc(O)c3cccc(Cl)c3n2)cn1,7.05
11,Cc1cccc(CC(=O)NC2CCN(C(=O)NC(C)(C)C)CC2)c1,-10.4
12,Cc1[nH]ncc1C(=O)N1CCCC(n2cncn2)C1 (stereo unspecified),7.75
13,Cc1cc(CN2CCN(C(=O)CCc3cccc(F)c3F)CC2)on1,-6.16
14,Cc1nc(C)c(COc2ccc(N(C)S(C)(=O)=O)cc2)s1,23.2
15,c1cncc(-c2noc(CN3CCn4c(nnc4C4CC4)C3)n2)c1,-8.69
16,O=C(CCc1ccco1)N1CCc2[nH]nc(COc3ccccc3)c2C1,0.86
17,CCc1ncc(CN(C)C2CCN(c3sccc3C#N)C2=O)s1 (stereo unspecified),-0.876
18,O=C(C1CC1)N1CC[C@H](O)[C@@H]1Cc1ccccc1,1.93
19,Cc1nnc(NC(=O)N2CCC(N3CCCCC3)CC2)s1,7.15
20,O=C(Nc1cccnc1)[C@@H]1C[C@H]2OCC[C@H]2N(Cc2ccsc2)C1,2.88
21,CN(CCCC1CCCO1)S(=O)(=O)NCc1ccccc1 (stereo unspecified),2.2

row,SMILES,cytotoxicity at 10 µM [%]
1,CC(C)c1nn(C)c(Cl)c1CNCc1ccc2c(c1)OCCO2,-1.64
2,CCCn1cc2nc(N3CCCC3)[nH]cc-2c1=O,2.13
3,COCC[C@]1(O)CCN(C(=O)CCn2c(C)cccc2=O)C[C@H]1C,3.28
4,OCCn1nccc1C1CCN(CCCOc2ccc(F)cc2)CC1,-4.3
5,CO[C@H]1CN(S(=O)(=O)c2ccccc2F)C[C@@]12CCCO2,-3.08
6,O=C(Cc1ccc(F)cc1)NCc1ccc(C(=O)O)o1,-8.06
7,CCS(=O)(=O)N1CCC(Nc2c(Cl)cccc2C#N)CC1,-0.85
8,Cc1cccc(C2(CNC(=O)CO)CCCC2)c1,-19.1
9,CN1CCN(Cc2ccc(-c3ccc(-c4ccn[nH]4)cc3)nc2)CC1,3.61
10,Fc1ccc(-c2noc3c2CN(CC2CC2)CC3)cc1F,-6.39
11,c1csc(CN2CCCC3(COCCN(Cc4c[nH]nn4)C3)C2)c1 (stereo unspecified),5.1
12,O=C(Cc1csc(-c2nnc[nH]2)n1)N1CCCC1Cn1cccn1 (stereo unspecified),-2.48
13,CN(C)C(=O)N1CCN(c2ccc3ccc(C(=O)NC4CC4)cn23)CC1,6.53
14,CC(C)Cc1cc(NC(=O)c2ccccc2)n(C)n1,-3.37
15,CC(C)c1cc(C(=O)NCC(O)C2CCOCC2)nn1C(C)(C)C (stereo unspecified),-9.55
16,CN(C)CCO[C@H]1CN(Cc2ccc3c(c2)OCO3)[C@@H]2COC[C@H]12,-5.5
17,COC(=O)c1ccccc1NC(=O)c1c(C)cn(C)c1CC(=O)O,-6.14
18,O=C(O)[C@H]1OCC(=O)N(Cc2cccc(F)c2)[C@@H]1c1ccc(Cl)cc1,8.9
19,Cc1cc(Cl)ccc1C(=O)C1CCCN(Cc2cnc(N(C)C)s2)C1 (stereo unspecified),-13.1
20,CN(C)S(=O)(=O)N1CCCC1c1cccc(-n2ccnc2)n1 (stereo unspecified),-3.75
21,Cc1ccccc1OCC(=O)N1CCOC2(CNCCOC2)C1 (stereo unspecified),-2.96

row,SMILES,cytotoxicity at 10 µM [%]
1,CN1CCOC(CNCc2ccccc2OCc2ccccn2)C1 (stereo unspecified),-9.39
2,CCN1CCCC(O)(CN(C)Cc2c(C)nn(C)c2C)C1 (stereo unspecified),4.95
3,Cc1cccc(CN2C(=O)C[C@H]3[C@@H]2CCN3Cc2ccccn2)n1,6.97
4,CNS(=O)(=O)CCCn1nnc(-c2ccc(F)c(C)c2)n1,-1.52
5,CN(C)C(=O)CO[C@@H]1CN(Cc2ccccc2F)[C@@H]2CCCO[C@@H]21,-3.81
6,CC(=O)c1ccc(NC(=O)C(C)Cn2cc(Br)cn2)cc1 (stereo unspecified),0.88
7,CC(=O)N1CCN(Cc2c(C)sc3ccccc23)CC(O)C1 (stereo unspecified),14.4
8,Cc1cc(Cl)ccc1-n1ncc(C(=O)NCC2COC(C)(C)O2)c1N (stereo unspecified),-2.25
9,Cc1cc(C(=O)NCCSC2CCCC2)no1,-2.21
10,Cc1ccc(C(=O)N2CCC3(CCC(=O)N(CC(N)=O)C3)CC2)cc1,-0.527
11,Cc1cc2cc(C(=O)N3CCN(CCO)[C@@H]4CS(=O)(=O)C[C@@H]43)ccc2o1,-0.357
12,COc1c(C)cnc(CN2CCCC(Cn3nc(C)nc3C)C2)c1C (stereo unspecified),2.37
13,Cc1nc2c(c(NC3CC3)n1)CCN(C(=O)C1(C#N)CC1)CC2,-104
14,Cn1cc(C2=NOC(C(=O)NC3(c4ccccc4)CCCC3)C2)cn1 (stereo unspecified),-0.34
15,CCC(CC)c1cc(CNC(=O)N2CCCN(C(C)=O)CC2)on1,-7.55
16,COc1ccc(CCN2C(=O)O[C@@H]3CN(C)C[C@@H]32)cc1,-2
17,CCOc1cc(C(=O)NS(C)(=O)=O)cc(-c2ccccc2)c1OC,12.5
18,CC(C)CCn1ccc(NC(=O)N2CCCC2C(C)(C)O)n1 (stereo unspecified),5.07
19,CNC(=O)c1ncn2c1CN(CCC(C)C)S(=O)(=O)c1ccccc1-2,-78.8
20,CCOC(=O)CNC(=O)N1CCC(OC)c2ccccc2N(C)C(=O)C1 (stereo unspecified),3.36
21,O=C(c1cn(-c2ccc(F)cc2)nn1)N1CCCC(n2cccn2)C1 (stereo unspecified),-3.56

row,SMILES,cytotoxicity at 10 µM [%]
1,Cc1c(COc2ccccc2)cccc1NC(=O)N1CC[C@H](O)C1,13.7
2,COc1ccc(CCNC(=O)Cn2ncc3c2c(C)nn3C)cc1,8.93
3,COCCc1noc(CN(C)c2cc(C)ncn2)n1,11.9
4,CCCC(=O)N1CCc2c(CNS(C)(=O)=O)cncc2C1,4.36
5,CNC(=O)c1cc2c(nc1NCC(C)C)CCN(C)CC2,-153
6,CC(C)(C)Nc1c(C2CCN(C(=O)C3CC3)CC2)nc2ccccn12,4.58
7,CCc1nnc2n1CCN(C(=O)c1ccc(C(F)(F)F)nc1C)C2,-7.28
8,NC(=O)c1cccc(CN2CCc3c(ncn3C3CC3)C2)c1,-4.6
9,CC(=O)N1N=C(Cc2ccccc2)OC1C(=O)NCC(C)C (stereo unspecified),-4.52
10,Cc1cccc(-c2nc3cc(S(=O)(=O)N4CCCC4)ccc3n2C)n1,16.8
11,O=C1NC(c2ccccc2)=N[C@@]12CC[C@@H]1CN(CC3CCOCC3)C[C@@H]12,4.01
12,Cc1c(Br)cccc1C(=O)NCC1CCNCC1,-16
13,Cc1ccsc1C(Cn1ccnc1-c1ccccc1C(=O)O)N(C)C (stereo unspecified),-2.86
14,Cn1nc(C(=O)N2CCOCC2)c2c1CN(CC1CC1)C2,-90.1
15,O=C(c1cncs1)N1CCC(c2cnccn2)CC1,-23.2
16,O=C(Nc1ccccc1)[C@H]1C[C@H]2CN(Cc3cccnc3)C[C@@H]1O2,-80
17,COCCN1CCC2(CCN(Cc3nccs3)CC2)C1=O,-4.36
18,Cc1nn(C(C)C)c(C)c1S(=O)(=O)Nc1cccc(C(=O)O)c1,9.53

# From ChEMBL document CHEMBL4513216, “Probing the Open Global Health Chemical Diversity Library for Multistage-Active Starting Points for Next-Generation Antimalarials” (ACS Infect Dis, 2020)
